# From ChEMBL document CHEMBL4033777, “Next-Generation Hypoxic Cell Radiosensitizers: Nitroimidazole Alkylsulfonamides” (J Med Chem, 2018)
# What was measured:
# [1] = system: HCT-116; assay: Hypoxia radiosensitization activity in human HCT116 cells assessed as survival ratio by measuring ratio of cell survival with radiation in absence to presence of compound at 1.34 mM preincubated for 1 hr followed by 6 to 29 Gy irradiation measured after 10 days by methylene blue staining-based cell counting method relative to misonidazole; assay type: functional
# [2] = system: HCT-116; assay: Hypoxia radiosensitization activity in human HCT116 cells assessed as survival ratio by measuring ratio of cell survival with radiation in absence to presence of compound at 1.34 mM preincubated for 1 hr followed by 6 to 29 Gy irradiation measured after 10 days by methylene blue staining-based cell counting method; assay type: functional
# [3] = system: HCT-116; assay: Cytotoxicity against human HCT116 cells at anoxic IC50 incubated for 1 hr at 21 degC by clonogenic survival assay; details: hct-116, 1 h
# [4] = system: HCT-116; assay: Hypoxic cytotoxicity ratio of IC50 for human HCT116 cells under oxic condition to IC50 for human HCT116 cells under anoxic condition
# How it was run: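 HCT116 cells, 700 per well and attached 2 h, got a 4 h exposure to 3-fold serial dilutions (<1% DMSO) under air or in a Pd-catalyst anaerobic chamber with pre-equilibrated medium. Cells were washed, regrown 5 days, and stained with sulforhodamine B to give IC50. HCR = oxic IC50 / anoxic IC50.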
# [5] = system: HCT-116; assay: Hypoxia radiosensitization activity in human HCT116 cells assessed as sensitizer enhancement ratio by measuring ratio of radiation dose for 1% survival in absence to presence of compound at 0.82 mM preincubated for 1 hr followed by irradiation measured after 10 days by methylene blue staining-based cell counting method; assay type: functional
# [6] = system: HCT-116; assay: Hypoxia radiosensitization activity in human HCT116 cells assessed as survival ratio by measuring ratio of cell survival with 15 Gy radiation in absence to presence of compound at anoxic IC50 preincubated for 1 hr followed by 15 Gy irradiation measured after 10 days by methylene blue staining-based cell counting method; assay type: functional
# How it was run: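 Anoxic HCT116 cells were seeded at 10^5/well and treated at the anoxic IC50 concentration for 1 h at room temperature. They were irradiated with 15 Gy (60Co, ~2 Gy/min) in a sealed steel box, then plated clonogenically. Colonies of >50 cells were counted […]. SR15 = survival with radiation / survival with drug + radiation.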
# [7] = system: HCT-116; assay: Cytotoxicity against human HCT116 cells incubated for 4 hrs under anaerobic condition measured after 5 days by sulforhodamine B assay; assay type: functional, cell-based
# How it was run: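 STR-authenticated, mycoplasma-free HCT116 cells in αMEM + 5% FCS were seeded at 700 cells/well and allowed 2 h to attach. Drug was added from DMSO stocks (<1% DMSO) in serial 3-fold dilutions for 4 h, oxic or anoxic (Pd-catalyst anaerobic chamber, medium pre-equilibrated ≥3 days). After washing, cells regrew for 5 days before SRB staining and IC50 determination.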
# [8] = system: HCT-116; assay: Hypoxia radiosensitization activity in human HCT116 cells assessed as survival ratio by measuring ratio of cell survival with radiation in absence to presence of compound at 0.82 mM preincubated for 1 hr followed by 6 to 29 Gy irradiation measured after 10 days by methylene blue staining-based cell counting method relative to misonidazole; assay type: functional
# [9] = system: HCT-116; assay: Hypoxia radiosensitization activity in human HCT116 cells assessed as survival ratio by measuring ratio of cell survival with radiation in absence to presence of compound at 0.82 mM preincubated for 1 hr followed by 6 to 29 Gy irradiation measured after 10 days by methylene blue staining-based cell counting method; assay type: functional
# [10] = Solubility of the compound in alphaMEM containing 5% FCS and 1% DMSO by HPLC analysis; assay type: physicochemical
# How it was run: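 Saturated drug solutions were incubated at 37 °C in αMEM with 5% FCS and 1% DMSO. Dissolved drug was quantified by HPLC.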
# [11] = system: HCT-116; assay: Hypoxia radiosensitization activity in human HCT116 cells assessed as sensitizer enhancement ratio by measuring ratio of radiation dose for 1% survival in absence to presence of compound at 0.82 mM preincubated for 1 hr followed by irradiation measured after 10 days by methylene blue staining-based cell counting method relative to misonidazole; assay type: functional
# [12] = Cmax in tumor of NIH-III mouse xenografted with human HCT116 cells at 1.24 mmol/kg, iv administered as single dose by HPLC analysis; assay type: ADME, organism-based, Neoplasm; parameters: dose 1.24 mmol/kg, route intravenous; details: in vivo
# How it was run: (§1)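 Female NIH-III mice bearing subcutaneous HCT116 xenografts (10^6 cells inoculated). At ca. 300 mm3 tumor size, a single i.v. dose was given at the MAD or 75% of the MTD. Vehicle was 0.9% saline with 1% DMSO, or saline with 2 molar equivalents NaHCO3 for phosphate prodrugs. Plasma and tumor were sampled at multiple times by cardiac puncture and excision, assayed by HPLC, and analysed noncompartmentally.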
# [13] = Toxicity in NIH-III mouse at 10 ml/kg, iv; details: in vivo
# How it was run: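 MTD was the highest dose without drug-related deaths, >15% body-weight loss or severe morbidity. MAD was the maximum dose soluble in the injection volume. Vehicle was 0.9% saline with 1% DMSO, or for phosphate prodrugs saline with 2 molar equivalents of NaHCO3.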
# [14] = Tmax in tumor of NIH-III mouse xenografted with human HCT116 cells at 1.24 mmol/kg, iv administered as single dose by HPLC analysis; assay type: ADME, organism-based, Neoplasm; details: 0.93 mmol/kg, in the assay text read “0.93 mmol/kg” for “1.24 mmol/kg”
# How it was run: (§2)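 Female NIH-III mice bearing subcutaneous HCT116 tumors (10^6 cells; ~300 mm3) got a single i.v. dose at the MAD or 75% of the MTD. Vehicle was saline with 1% DMSO, or saline with 2 equivalents of NaHCO3 for the phosphates. Plasma and tumor were sampled at multiple times by cardiac puncture and excision, drug was measured by HPLC, and Tmax came from noncompartmental analysis.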
# [15] = Tmax in plasma of NIH-III mouse xenografted with human HCT116 cells at 1.24 mmol/kg, iv administered as single dose by HPLC analysis; assay type: ADME, organism-based; how it was run: as §2
# [16] = system: Plasma; assay: Cmax in plasma of NIH-III mouse xenografted with human HCT116 cells at 1.24 mmol/kg, iv administered as single dose by HPLC analysis; assay type: ADME, organism-based; parameters: dose 1.24 mmol/kg, route intravenous; details: in vivo; how it was run: as §1
# [17] = system: HCT-116; assay: Hypoxia radiosensitization activity in human HCT116 cells assessed as sensitizer enhancement ratio by measuring ratio of radiation dose for 1% survival in absence to presence of compound at 9.8 mM preincubated for 1 hr followed by irradiation measured after 10 days by methylene blue staining-based cell counting method; assay type: functional
# [18] = system: HCT-116; assay: Hypoxia radiosensitization activity in human HCT116 cells assessed as survival ratio by measuring ratio of cell survival with radiation in absence to presence of compound at 9.8 mM preincubated for 1 hr followed by 6 to 29 Gy irradiation measured after 10 days by methylene blue staining-based cell counting method; assay type: functional
# [19] = system: Mus musculus; assay: Toxicity in NIH-III mouse xenografted with human HCT116 cells assessed as change in body weight with 12.5 Gy radiation at 0.93 mmol/kg, iv administered as single dose; details: in vivo
# [20] = system: HCT-116; assay: Hypoxia radiosensitization activity in human HCT116 cells assessed as survival ratio by measuring ratio of cell survival with radiation in absence to presence of compound at 9.8 mM preincubated for 1 hr followed by 6 to 29 Gy irradiation measured after 10 days by methylene blue staining-based cell counting method relative to misonidazole; assay type: functional
# [21] = Electrophilicity of the compound in pH 7 phosphate buffer assessed as one-electron reduction potential
# How it was run: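 The one-electron reduction potential was set by pulse radiolysis equilibria at pH 7.0 (2.5 mM phosphate), established within 20 µs against benzylviologen, methylviologen or triquat. ΔE came from equilibrium constants via the Nernst equation, at three concentration ratios and 22 ± 2 °C.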
# [22] = system: HCT-116; assay: Hypoxia radiosensitization activity in human HCT116 cells assessed as sensitizer enhancement ratio by measuring ratio of radiation dose for 1% survival in absence to presence of compound at 9.8 mM preincubated for 1 hr followed by irradiation measured after 10 days by methylene blue staining-based cell counting method relative to misonidazole; assay type: functional
# [23] = system: HCT-116; assay: In vivo hypoxia radiosensitization activity in human HCT116 cells xenografted in NIH-III mouse assessed as survival ratio by measuring ratio of cell survival with 12.5 Gy radiation in absence to presence of compound at 1.24 mmol/kg, iv pretreated as single dose for 10 mins followed by irradiation measured after 18 hrs by excision assay; assay type: functional
# [24] = system: HCT-116; assay: Hypoxia radiosensitization activity in human HCT116 cells assessed as survival ratio by measuring ratio of cell survival with radiation in absence to presence of compound at 2.76 mM preincubated for 1 hr followed by 6 to 29 Gy irradiation measured after 10 days by methylene blue staining-based cell counting method relative to misonidazole; assay type: functional
# [25] = system: HCT-116; assay: Hypoxia radiosensitization activity in human HCT116 cells assessed as survival ratio by measuring ratio of cell survival with radiation in absence to presence of compound at 2.76 mM preincubated for 1 hr followed by 6 to 29 Gy irradiation measured after 10 days by methylene blue staining-based cell counting method; assay type: functional
# [26] = system: HCT-116; assay: Hypoxia radiosensitization activity in human HCT116 cells assessed as sensitizer enhancement ratio by measuring ratio of radiation dose for 1% survival in absence to presence of compound at 2.76 mM preincubated for 1 hr followed by irradiation measured after 10 days by methylene blue staining-based cell counting method relative to misonidazole; assay type: functional
# [27] = system: HCT-116; assay: Hypoxia radiosensitization activity in human HCT116 cells assessed as sensitizer enhancement ratio by measuring ratio of radiation dose for 1% survival in absence to presence of compound at 2.76 mM preincubated for 1 hr followed by irradiation measured after 10 days by methylene blue staining-based cell counting method; assay type: functional
# [28] = system: HCT-116; assay: Hypoxia radiosensitization activity in human HCT116 cells assessed as survival ratio by measuring ratio of cell survival with radiation in absence to presence of compound at 2.86 mM preincubated for 1 hr followed by 6 to 29 Gy irradiation measured after 10 days by methylene blue staining-based cell counting method relative to misonidazole; assay type: functional
# [29] = system: HCT-116; assay: Hypoxia radiosensitization activity in human HCT116 cells assessed as survival ratio by measuring ratio of cell survival with radiation in absence to presence of compound at 2.86 mM preincubated for 1 hr followed by 6 to 29 Gy irradiation measured after 10 days by methylene blue staining-based cell counting method; assay type: functional
# [30] = system: HCT-116; assay: Hypoxia radiosensitization activity in human HCT116 cells assessed as survival ratio by measuring ratio of cell survival with radiation in absence to presence of compound at 0.7 mM preincubated for 1 hr followed by 6 to 29 Gy irradiation measured after 10 days by methylene blue staining-based cell counting method; assay type: functional
# [31] = system: HCT-116; assay: Hypoxia radiosensitization activity in human HCT116 cells assessed as survival ratio by measuring ratio of cell survival with radiation in absence to presence of compound at 0.7 mM preincubated for 1 hr followed by 6 to 29 Gy irradiation measured after 10 days by methylene blue staining-based cell counting method relative to misonidazole; assay type: functional
structure (smiles),measurement,setting,value
Cc1ncc([N+](=O)[O-])n1CCS(=O)(=O)NCCN1CCCCC1,fold change (FC),[1],2.36
same,Ratio,[2],24
same,Activity,[3],Non-Toxic
Cc1ncc([N+](=O)[O-])n1CCS(=O)(=O)NCCN(C)C,Ratio IC50,[4],6
same,Ratio,[5],1.57
same,Ratio,[6],11
same,IC50,[7],800 µM
same,fold change (FC),[8],1.51
same,Ratio,[9],14.9
same,solubility,[10],46.8 mM
same,Activity,[3],Non-Toxic
same,fold change (FC),[11],1.06
O=[N+]([O-])c1cncn1CCN1CCOCC1 [NIMORAZOLE],Ratio IC50,[4],0.8
same,Cmax,[12],91 µM
same,Ratio,[6],37
same,MTD,[13],1240 µmol/kg
same,Tmax,[14],10 min
same,Tmax,[15],5 min
same,IC50,[7],9800 µM
same,Cmax,[16],1210 µM
same,Ratio,[17],1.8
same,Ratio,[18],44.9
same,Activity,[19],Non-Toxic
same,fold change (FC),[20],7.28
same,solubility,[10],> 100 mM
same,Activity,[21],-457 mV
same,fold change (FC),[22],1.27
same,Activity,[3],Non-Toxic
same,Ratio,[23],4
Cc1ncc([N+](=O)[O-])n1CCS(=O)(=O)NCCCN1CCOCC1,Ratio IC50,[4],0.8
same,Ratio,[6],8
same,fold change (FC),[24],3.96
same,Ratio,[25],28
same,IC50,[7],2800 µM
same,fold change (FC),[26],1.2
same,Ratio,[27],1.68
same,solubility,[10],> 55.2 mM
same,Activity,[3],Non-Toxic
COCCNS(=O)(=O)CCn1c([N+](=O)[O-])cnc1C,fold change (FC),[28],0.58
same,Ratio,[29],4.8
same,Activity,[3],Non-Toxic
Cc1ncc([N+](=O)[O-])n1CCS(=O)(=O)NCCN1CCCC1,Ratio,[30],13.6
same,fold change (FC),[31],1.51
same,Activity,[3],Non-Toxic
